Test results: ChEMBL document CHEMBL1154351, “Aspergillusol A, an alpha-glucosidase inhibitor from the marine-derived fungus Aspergillus aculeatus” (J Nat Prod, 2009)
Active and inactive are the calls of the source. The rule behind the calls is not given here.

Legend:
[1] = Cytotoxicity against HuCCa1 cells after 4 days by MTT assay; assay type: functional, cell-based; settings: Homo sapiens, HuCC-A1, 96 h
Summary of the method: (§1)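 MTT read-out of viability in human HepG2, HuCCA-1 and A549 cancer cell lines, with doxorubicin as reference drug; IC50 values determined.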

HepG2 = test: Cytotoxicity against human HepG2 cells after 4 days by MTT assay; assay type: functional, cell-based; settings: HepG2, 96 h; summary of the method: as §1
Aromatase = target: T1, Aromatase (Homo sapiens, UniProt P11511); test: Inhibition of aromatase
T1 sequence (P11511 whole entry): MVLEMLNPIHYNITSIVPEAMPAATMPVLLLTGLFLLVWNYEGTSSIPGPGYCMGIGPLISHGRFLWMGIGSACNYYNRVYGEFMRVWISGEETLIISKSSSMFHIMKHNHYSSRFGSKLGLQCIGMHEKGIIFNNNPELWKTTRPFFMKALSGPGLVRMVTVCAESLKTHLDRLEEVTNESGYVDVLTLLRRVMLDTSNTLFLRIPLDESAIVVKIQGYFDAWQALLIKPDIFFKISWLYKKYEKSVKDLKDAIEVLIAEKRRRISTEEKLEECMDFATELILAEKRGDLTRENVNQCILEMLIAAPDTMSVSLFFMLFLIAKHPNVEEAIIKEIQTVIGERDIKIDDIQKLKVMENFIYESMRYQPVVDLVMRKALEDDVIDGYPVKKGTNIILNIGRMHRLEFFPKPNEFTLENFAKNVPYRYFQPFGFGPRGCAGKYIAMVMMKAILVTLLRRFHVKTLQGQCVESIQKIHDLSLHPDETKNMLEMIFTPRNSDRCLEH

[2] = Inhibition of Saccharomyces cerevisiae alpha-glucosidase assessed as p-nitrophenol release by colorimetry
Summary of the method: (§2)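 Colorimetric assay with p-nitrophenyl α-D-glucoside substrate at 1.0 mM final. Enzyme at 0.1 U/mL final for S. cerevisiae α-glucosidase and 0.3 U/mL final for B. stearothermophilus α-glucosidase. Run in triplicate (n = 3), with 1-deoxynojirimycin as standard; IC50 determined.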

[3] = Inhibition of Bacillus stearothermophilus alpha-glucosidase assessed as p-nitrophenol release by colorimetry; parameters: species or system Geobacillus stearothermophilus; summary of the method: as §2
A549 [4] = test: Cytotoxicity against human A549 cells after 4 days by MTT assay; assay type: functional, cell-based; settings: A549, 96 h; summary of the method: as §1
MOLT-3 = test: Cytotoxicity against human MOLT3 cells by XTT assay; assay type: functional, cell-based
Summary of the method: (§3)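 XTT read-out of viability in human MOLT-3 and HL-60 cell lines, with doxorubicin as reference drug; IC50 values determined.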

HuCC-A1 = test: Cytotoxicity against HuCCa1 cells at 240 uM after 4 days by MTT assay; assay type: functional, cell-based; settings: Homo sapiens
HL-60 = test: Cytotoxicity against human HL60 cells by XTT assay; assay type: functional, cell-based; summary of the method: as §3
A549 [5] = test: Cytotoxicity against human A549 cells at 240 uM after 4 days by MTT assay; assay type: functional, cell-based

| IC50 (Aromatase) [µM] | IC50 [2] [µM] | IC50 [3] [µM] | Structure (SMILES) | IC50 [1] [µM] | IC50 (HepG2) [µM] | IC50 (A549 [4]) [µM] | IC50 (MOLT-3) [µM] | Activity (HuCC-A1) | IC50 (HL-60) [µM] | Activity (A549 [5]) |
| --- | --- | --- | --- | --- | --- | --- | --- | --- | --- | --- |
| > 100 | 465 | 1060 | O=C(OC[C@@H](O)[C@@H](O)COC(=O)/C(Cc1ccc(O)cc1)=N\O)/C(Cc1ccc(O)cc1)=N\O [ASPERGILLUSOL A] | 50 | > 105 | 74 | 19 | – | – | – |
| – | – | – | O=C(OC[C@@H](OC(=O)c1ccccc1)[C@@H](COC(=O)c1ccccc1)OC(=O)c1ccccc1)c1ccccc1 | – | 29 | – | – | inactive | 44 | inactive |
| – | – | – | COc1cccc2c1C(=O)c1c(O)c3c(c(O)c1C2=O)C[C@@](O)(C(=O)CO)C[C@@H]3O[C@H]1C[C@H](N)[C@H](O)[C@H](C)O1 [DOXORUBICIN] | 0.64 | 0.37 | – | 0.04 | – | – | – |
| – | 222 | 0.45 | OC[C@H]1NC[C@H](O)[C@@H](O)[C@@H]1O [DUVOGLUSTAT] | – | – | – | – | – | – | – |
